Source: ChEMBL document CHEMBL5058577, “EUbOPEN Chemogenomics Library 2 (Multiplex)” (2022)

Tested on: Fibroblast
Assay: Multiplex assay against human fibroblast
Assay type: toxicity, cell-based
Method in brief: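 Compound was added to live cells that had been stained at seeding with Hoechst33342, BioTracker Green Microtubule Cytoskeleton Dye, MitoTracker Red and Annexin V Alexa Fluor 680, and imaging followed on a CQ1 microscope at 37°C and 5% CO2. CellPathfinder machine-learning gating divided cells into Hoechst high-intensity objects or normal cells, normal cells into healthy, pyknosed or fragmented nuclei, and pyknosed cells into mitotic or apoptotic. Tubulin, mitochondrial-mass and membrane-permeability phenotypes are per cents of healthy-nucleus cells.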

[1] = 12 h, 1 µM, compound concentration 1 uM, replicate 1
[2] = 12 h, 1 µM, compound concentration 1 uM, replicate 2
[3] = 12 h, 10 µM, compound concentration 10 uM, replicate 1
[4] = 12 h, 10 µM, compound concentration 10 uM, replicate 2
[5] = 24 h, 1 µM, compound concentration 1 uM, replicate 1
[6] = 24 h, 1 µM, compound concentration 1 uM, replicate 2
[7] = 24 h, 10 µM, compound concentration 10 uM, replicate 1
[8] = 24 h, 10 µM, compound concentration 10 uM, replicate 2
[9] = 48 h, 1 µM, compound concentration 1 uM, replicate 1
[10] = 48 h, 1 µM, compound concentration 1 uM, replicate 2
[11] = 48 h, 10 µM, compound concentration 10 uM, replicate 1
[12] = 48 h, 10 µM, compound concentration 10 uM, replicate 2

For `CC(/C=C1\SC(=S)N(CCCC(=O)Nc2ccc(C(=O)O)c(O)c2)C1=O)=C\c1ccccc1`, the “Population Apoptotic (%)” value [1] was 50%, the “Population Fragmented Nuclei (%)” value [1] was 14% and the “Population Healthy Nuclei (%)” value [1] was 71%. The “Population Hoechst High Intensity Objects (%)” value [1] was 2%, the “Population Membrane Permeable-Phenotype (%)” value [1] was 0% and the “Population Mitochondria Different-Phenotype (%)” value [1] was 2%. The “Population Mitotic Cells (%)” value [1] was 50%, the “Population Normal (%)” value [1] was 97% and the “Population Pyknosed Nuclei (%)” value [1] was 13%. The “Population Tubulin-Different-Phenotype (%)” value [1] was 28%, the “Total Cell Count” value [1] was 206 and the “Population Apoptotic (%)” value [2] was 33%. The “Population Fragmented Nuclei (%)” value [2] was 19%, the “Population Healthy Nuclei (%)” value [2] was 60% and the “Population Hoechst High Intensity Objects (%)” value [2] was 3%. For the same compound, the “Population Membrane Permeable-Phenotype (%)” value [2] was 13%, the “Population Mitochondria Different-Phenotype (%)” value [2] was 9% and the “Population Mitotic Cells (%)” value [2] was 66%. For the same compound, the “Population Normal (%)” value [2] was 96%, the “Population Pyknosed Nuclei (%)” value [2] was 19% and the “Population Tubulin-Different-Phenotype (%)” value [2] was 54%. The “Total Cell Count” value [2] was 157, the “Population Apoptotic (%)” value [3] was 56% and the “Population Fragmented Nuclei (%)” value [3] was 15%. The “Population Healthy Nuclei (%)” value [3] was 70%, the “Population Hoechst High Intensity Objects (%)” value [3] was 2% and the “Population Membrane Permeable-Phenotype (%)” value [3] was 0%. The “Population Mitochondria Different-Phenotype (%)” value [3] was 5%, the “Population Mitotic Cells (%)” value [3] was 43% and the “Population Normal (%)” value [3] was 97%. For the same compound, the “Population Pyknosed Nuclei (%)” value [3] was 13%, the “Population Tubulin-Different-Phenotype (%)” value [3] was 44% and the “Total Cell Count” value [3] was 123. For the same compound, the “Population Apoptotic (%)” value [4] was 40%, the “Population Fragmented Nuclei (%)” value [4] was 19% and the “Population Healthy Nuclei (%)” value [4] was 48%. For the same compound, the “Population Hoechst High Intensity Objects (%)” value [4] was 4%, the “Population Membrane Permeable-Phenotype (%)” value [4] was 8% and the “Population Mitotic Cells (%)” value [4] was 59%. The “Population Normal (%)” value [4] was 95%, the “Population Pyknosed Nuclei (%)” value [4] was 31% and the “Population Tubulin-Different-Phenotype (%)” value [4] was 54%. The “Total Cell Count” value [4] was 122, the “Population Apoptotic (%)” value [5] was 54% and the “Population Fragmented Nuclei (%)” value [5] was 17%. For the same compound, the “Population Healthy Nuclei (%)” value [5] was 72%, the “Population Hoechst High Intensity Objects (%)” value [5] was 1% and the “Population Membrane Permeable-Phenotype (%)” value [5] was 2%. The “Population Mitochondria Different-Phenotype (%)” value [5] was 4%, the “Population Mitotic Cells (%)” value [5] was 45% and the “Population Normal (%)” value [5] was 98%. The “Population Pyknosed Nuclei (%)” value [5] was 10%, the “Population Tubulin-Different-Phenotype (%)” value [5] was 25% and the “Total Cell Count” value [5] was 208. The “Population Apoptotic (%)” value [6] was 33%, the “Population Healthy Nuclei (%)” value [6] was 63% and the “Population Hoechst High Intensity Objects (%)” value [6] was 2%. The “Population Membrane Permeable-Phenotype (%)” value [6] was 5%, the “Population Mitochondria Different-Phenotype (%)” value [6] was 12% and the “Population Mitotic Cells (%)” value [6] was 66%. For the same compound, the “Population Normal (%)” value [6] was 97%, the “Population Pyknosed Nuclei (%)” value [6] was 19% and the “Population Tubulin-Different-Phenotype (%)” value [6] was 44%. For the same compound, the “Total Cell Count” value [6] was 144, the “Population Apoptotic (%)” value [7] was 66% and the “Population Fragmented Nuclei (%)” value [7] was 11%. For the same compound, the “Population Healthy Nuclei (%)” value [7] was 81%, the “Population Hoechst High Intensity Objects (%)” value [7] was 0% and the “Population Membrane Permeable-Phenotype (%)” value [7] was 0%. For the same compound, the “Population Mitochondria Different-Phenotype (%)” value [7] was 4%, the “Population Mitotic Cells (%)” value [7] was 33% and the “Population Normal (%)” value [7] was 99%. The “Population Pyknosed Nuclei (%)” value [7] was 7%, the “Population Tubulin-Different-Phenotype (%)” value [7] was 25% and the “Total Cell Count” value [7] was 119. The “Population Apoptotic (%)” value [8] was 53%, the “Population Fragmented Nuclei (%)” value [8] was 20% and the “Population Healthy Nuclei (%)” value [8] was 53%. For the same compound, the “Population Hoechst High Intensity Objects (%)” value [8] was 4%, the “Population Membrane Permeable-Phenotype (%)” value [8] was 11% and the “Population Mitotic Cells (%)” value [8] was 46%. For the same compound, the “Population Normal (%)” value [8] was 95%, the “Population Pyknosed Nuclei (%)” value [8] was 26% and the “Population Tubulin-Different-Phenotype (%)” value [8] was 70%. The “Total Cell Count” value [8] was 120, the “Population Apoptotic (%)” value [9] was 78% and the “Population Fragmented Nuclei (%)” value [9] was 24%. The “Population Healthy Nuclei (%)” value [9] was 66%, the “Population Hoechst High Intensity Objects (%)” value [9] was 3% and the “Population Membrane Permeable-Phenotype (%)” value [9] was 1%. The “Population Mitochondria Different-Phenotype (%)” value [9] was 2%, the “Population Mitotic Cells (%)” value [9] was 21% and the “Population Normal (%)” value [9] was 96%. For the same compound, the “Population Pyknosed Nuclei (%)” value [9] was 9%, the “Population Tubulin-Different-Phenotype (%)” value [9] was 31% and the “Total Cell Count” value [9] was 216. For the same compound, the “Population Apoptotic (%)” value [10] was 45%, the “Population Fragmented Nuclei (%)” value [10] was 29% and the “Population Healthy Nuclei (%)” value [10] was 56%. The “Population Hoechst High Intensity Objects (%)” value [10] was 1%, the “Population Membrane Permeable-Phenotype (%)” value [10] was 7% and the “Population Mitochondria Different-Phenotype (%)” value [10] was 6%. For the same compound, the “Population Mitotic Cells (%)” value [10] was 54%, the “Population Normal (%)” value [10] was 98% and the “Population Pyknosed Nuclei (%)” value [10] was 14%. For the same compound, the “Population Tubulin-Different-Phenotype (%)” value [10] was 44%, the “Total Cell Count” value [10] was 159 and the “Population Apoptotic (%)” value [11] was 46%. For the same compound, the “Population Fragmented Nuclei (%)” value [11] was 18%, the “Population Healthy Nuclei (%)” value [11] was 69% and the “Population Hoechst High Intensity Objects (%)” value [11] was 0%. The “Population Membrane Permeable-Phenotype (%)” value [11] was 0%, the “Population Mitochondria Different-Phenotype (%)” value [11] was 1% and the “Population Mitotic Cells (%)” value [11] was 53%. The “Population Normal (%)” value [11] was 100%, the “Population Pyknosed Nuclei (%)” value [11] was 12% and the “Population Tubulin-Different-Phenotype (%)” value [11] was 33%. The “Total Cell Count” value [11] was 124, the “Population Apoptotic (%)” value [12] was 59% and the “Population Fragmented Nuclei (%)” value [12] was 34%. The “Population Healthy Nuclei (%)” value [12] was 46%, the “Population Hoechst High Intensity Objects (%)” value [12] was 3% and the “Population Membrane Permeable-Phenotype (%)” value [12] was 5%. The “Population Mitochondria Different-Phenotype (%)” value [12] was 5%, the “Population Mitotic Cells (%)” value [12] was 40% and the “Population Normal (%)” value [12] was 96%. The “Population Pyknosed Nuclei (%)” value [12] was 19%, the “Population Tubulin-Different-Phenotype (%)” value [12] was 58% and the “Total Cell Count” value [12] was 118.
